The record followed here is ChEMBL document CHEMBL3227985, “N-Alkylated 2-aminotetralins: central dopamine-receptor stimulating activity” (J Med Chem, 1979).

Data set [1] relates to Rattus norvegicus. The data set can be described thus: Central noradrenaline receptor stimulating activity in Sprague-Dawley rat assessed as reduction in DOPA accumulation in hemispheral portion of cerebrum at 2 umol/kg, sc by spectrophotometric method. It counts as functional, organism-based. The method in brief: (§1)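 Male Sprague-Dawley rats (200-350 g), reserpinized. Compounds dissolved in saline immediately before use, neutral pH, 10 mL/kg, given sc over a dose range. Aromatic-L-amino-acid decarboxylase inhibited (100 mg/kg). Dopa and 5-HTP accumulation measured spectrophotometrically in striatum, limbic forebrain and remaining hemispheral portions. ED50 = dose giving 50% of maximal reduction versus control portions, estimated from dose-response curves. Experiments run 9–12 a.m.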

Data set [2] relates to Rattus norvegicus. The data set can be described thus: Central serotonin receptor stimulating activity in Sprague-Dawley rat assessed as reduction in 5-HTP accumulation in striatum of brain at 2 umol/kg, sc by spectrophotometric method. The format is functional, organism-based. The method in brief: as §1
Data set [3] concerns Rattus norvegicus. The data set can be described thus: Toxicity in sc dosed Sprague-Dawley rat assessed as gross behaviour at ED50. It counts as organism-based. To be noted: in vivo.
Data set [4] relates to Rattus norvegicus. The data set can be described thus: Central serotonin receptor stimulating activity in Sprague-Dawley rat assessed as reduction in 5-HTP accumulation in limbic region of brain at 2 umol/kg, sc by spectrophotometric method. The format is functional, organism-based. The conditions noted are these: Limbic system. The method in brief: as §1
The test system of data set [5] is Rattus norvegicus. Nature of the data set: Central serotonin receptor stimulating activity in Sprague-Dawley rat assessed as reduction in 5-HTP accumulation in hemispheral portion of cerebrum at 2 umol/kg, sc by spectrophotometric method. It counts as functional, organism-based. The method in brief: as §1
For data set [6], the system named is Rattus norvegicus. The data set can be described thus: Central dopamine receptor stimulating activity in Sprague-Dawley rat assessed as reduction in DOPA accumulation in limbic region of brain at 2 umol/kg, sc by spectrophotometric method. To be noted: Limbic system. It counts as functional. Summed up: as §1

Active and inactive are the calls of the source. No cut-off for these calls is given here.

Regarding `COc1cccc2c1CCC(N)C2.Cl` (configuration not stated), the result with Rattus norvegicus [1], with Rattus norvegicus [2], in the data set with Rattus norvegicus [4] and with Rattus norvegicus [5] was inactive. For the same molecule, in the data set on Rattus norvegicus [3], the Activity entry was “Non-toxic”.

With `Br.Oc1cccc2c1CCC(N1CCCCC1)C2` (configuration not stated), the outcome in the data set with Rattus norvegicus [1], with Rattus norvegicus [2], in the data set on Rattus norvegicus [4] and in the data set on Rattus norvegicus [5] was inactive. Besides, the ED50 in the data set with Rattus norvegicus [6] was greater than 5 µmol/kg. For the same molecule, the Activity entry in the data set with Rattus norvegicus [3] is “Non-toxic”.

In the case of `COc1cccc2c1CCC(N(C)C)C2.Cl` (configuration not stated), the result in the data set with Rattus norvegicus [1], in the data set with Rattus norvegicus [2], with Rattus norvegicus [4] and with Rattus norvegicus [5] was inactive. Besides, the Activity result in the data set on Rattus norvegicus [3] is reported as “Non-toxic”.

As for `CCN(C)C1CCc2c(cccc2OC)C1.Cl` (configuration not stated), the outcome with Rattus norvegicus [1], in the data set on Rattus norvegicus [2], with Rattus norvegicus [4] and with Rattus norvegicus [5] was inactive. The Activity result in the data set with Rattus norvegicus [3] is “Non-toxic”.

As for `Br.CCCCNC1CCc2c(O)cccc2C1` (configuration not stated), the result in the data set on Rattus norvegicus [1], in the data set on Rattus norvegicus [2], in the data set with Rattus norvegicus [4] and in the data set on Rattus norvegicus [5] was inactive. The ED50 in the data set with Rattus norvegicus [6] is greater than 5 µmol/kg. In addition, the Activity entry in the data set with Rattus norvegicus [3] was “Non-toxic”.

As for `CCCN(C(C)C)C1CCc2c(cccc2OC)C1.Cl` (configuration not stated), the result in the data set on Rattus norvegicus [1], with Rattus norvegicus [2], in the data set with Rattus norvegicus [4] and in the data set with Rattus norvegicus [5] was inactive. In the data set with Rattus norvegicus [3], the Activity entry was “Non-toxic”.

In the case of `COc1cccc2c1CCC(N1CCCCC1)C2.Cl` (configuration not stated), the result with Rattus norvegicus [1], with Rattus norvegicus [2], in the data set with Rattus norvegicus [4] and in the data set with Rattus norvegicus [5] was inactive. In the data set on Rattus norvegicus [3], the Activity result is “Non-toxic”.

Take `CCN(CC)C1CCc2c(cccc2OC)C1.Cl` (configuration not stated): the result in the data set with Rattus norvegicus [1], in the data set with Rattus norvegicus [2], in the data set with Rattus norvegicus [4] and in the data set on Rattus norvegicus [5] was inactive. The Activity entry in the data set with Rattus norvegicus [3] is on record as “Non-toxic”.

`CNC1CCc2c(cccc2OC)C1.Cl` (configuration not stated): the result with Rattus norvegicus [1], in the data set with Rattus norvegicus [2], in the data set on Rattus norvegicus [4] and in the data set on Rattus norvegicus [5] was inactive. In addition, in the data set with Rattus norvegicus [3], the Activity entry is reported as “Non-toxic”.

In the case of `CCCCCN(C)C1CCc2c(cccc2OC)C1.Cl` (configuration not stated), the outcome in the data set with Rattus norvegicus [1], in the data set with Rattus norvegicus [2], in the data set with Rattus norvegicus [4] and in the data set on Rattus norvegicus [5] was inactive. The Activity entry with Rattus norvegicus [3] was “Non-toxic”.

Regarding `CCNC1CCc2c(cccc2OC)C1.Cl` (configuration not stated), the outcome with Rattus norvegicus [1], with Rattus norvegicus [2], with Rattus norvegicus [4] and in the data set on Rattus norvegicus [5] was inactive. For the same molecule, the Activity entry with Rattus norvegicus [3] was “Non-toxic”.

For `CCCCN(CCCC)C1CCc2c(cccc2OC)C1.Cl` (configuration not stated), the result in the data set with Rattus norvegicus [1], in the data set with Rattus norvegicus [2], in the data set on Rattus norvegicus [4] and with Rattus norvegicus [5] was inactive. In addition, the Activity result with Rattus norvegicus [3] is “Non-toxic”.

Regarding `CCCCCNC1CCc2c(cccc2OC)C1.Cl` (configuration not stated), the result with Rattus norvegicus [1], in the data set on Rattus norvegicus [2], in the data set on Rattus norvegicus [4] and in the data set on Rattus norvegicus [5] was inactive. Further, the Activity result in the data set with Rattus norvegicus [3] is “Non-toxic”.

On to `CCCCNC1CCc2c(cccc2OC)C1.Cl` (configuration not stated), for which the result with Rattus norvegicus [1], with Rattus norvegicus [2], in the data set with Rattus norvegicus [4] and in the data set with Rattus norvegicus [5] was inactive. Further, the Activity entry with Rattus norvegicus [3] was “Non-toxic”.
